Data on twelve molecules can be found in ChEMBL document CHEMBL4130383, “Hydroxy-substituted trans-cinnamoyl derivatives as multifunctional tools in the context of Alzheimer's disease” (Eur J Med Chem, 2017).

Series [1] can be described thus: Antioxidant activity assessed as inhibition rate constant for auto-oxidation of cumene initiated by AIMN in PhCl at 30 degC. It counts as functional. Put shortly:
(§1)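 Oxygen-uptake measurement in a two-channel differential pressure apparatus. Air-saturated cumene (3.6 M) in chlorobenzene (1:1 v/v) with AIBN 0.05 M as thermal initiator, equilibrated against a reference solution holding excess 2,2,5,7,8-pentamethyl-6-chromanol. Antioxidant injected once O2 consumption was constant. k_inh fitted from the uninhibited and inhibited O2-consumption slopes.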

Series [2] deals with T1, Glycogen synthase kinase-3 beta (Homo sapiens, UniProt P49841). Description: Inhibition of GSK3beta (unknown origin) at 50 uM using GSM substrate after 30 mins by Kinase-Glo reagent based luminescence assay relative to control. Put shortly: (§2)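 Buffer: 50 mM HEPES, 1 mM EDTA, 1 mM EGTA, 15 mM Mg acetate, pH 7.5. Enzyme 20 ng per well, GSM substrate 25 μM, ATP 1 μM, DMSO ≤1%. Incubated 30 min at 30 °C, then stopped with Kinase-Glo; luminescence read after 10 min. Activity normalised between no-inhibitor and […] total-inhibition controls. Single-point screen at 50 μM; IC50 by linear regression. Mean of two experiments, each in duplicate.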
(Kinase-Glo measures the ATP left after a reaction by luminescence.)
Target sequence in this assay (P49841 whole entry, looked up): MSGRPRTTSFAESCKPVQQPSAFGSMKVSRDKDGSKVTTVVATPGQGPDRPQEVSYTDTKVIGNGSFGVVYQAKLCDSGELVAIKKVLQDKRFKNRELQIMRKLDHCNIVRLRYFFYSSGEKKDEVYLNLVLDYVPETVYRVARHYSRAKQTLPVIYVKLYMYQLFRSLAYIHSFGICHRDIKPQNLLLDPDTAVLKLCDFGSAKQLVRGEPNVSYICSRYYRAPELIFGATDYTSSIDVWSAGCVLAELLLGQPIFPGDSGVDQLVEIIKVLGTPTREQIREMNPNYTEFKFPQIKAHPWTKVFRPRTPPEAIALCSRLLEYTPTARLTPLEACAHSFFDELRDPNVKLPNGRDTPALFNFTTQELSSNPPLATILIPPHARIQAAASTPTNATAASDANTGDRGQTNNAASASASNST

Series [3] has as its target T1, Glycogen synthase kinase-3 beta. In words: Inhibition of GSK3beta (unknown origin) using GSM substrate after 30 mins by Kinase-Glo reagent based luminescence assay. The procedure, abridged:
as §2
Target sequence in this assay (P49841 whole entry): as the sequence (P49841 whole entry, looked up) above

Series [4] deals with T2, Amyloid-beta precursor protein (Homo sapiens, UniProt P05067). Description: Inhibition of self-induced amyloid beta (1 to 42) (unknown origin) aggregation at 50 uM by thioflavin T-based fluorometric assay relative to control. The procedure, abridged: (§3)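 HFIP-pretreated Aβ42 stock at 500 μM in CH3CN/0.3 mM Na2CO3/250 mM NaOH, diluted to 50 μM in 10 mM phosphate buffer pH 8.0 with 10 mM NaCl. Incubated at 30 °C with or without inhibitor at 50 μM (1:1 ratio); inhibitor blanks included. ThT fluorescence gave % inhibition. IC50 from concentrations giving 20–80% inhibition.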

The target in series [5] is T2, Amyloid-beta precursor protein. Description: Inhibition of self-induced amyloid beta (1 to 42) (unknown origin) aggregation by thioflavin T-based fluorometric assay. Put shortly:
as §3

Series [6] has the same target. Description: Inhibition of self-induced amyloid beta (1 to 42) (unknown origin) aggregation by thioflavin T-based fluorometric assay relative to control. The conditions noted are these: concentration not given here. The procedure, abridged: as §3
Series [7] has as its target Luciferin 4-monooxygenase (Photinus pyralis) (UniProt P08659). Description: Inhibition of firefly luciferase activity up to 3 mM after 30 mins by luminescence assay. The procedure, abridged: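 Luciferase interference check: the Kinase-Glo luminescence read-out was run without GSK-3β, with compound up to 3 mM.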
Series [8] in a line: Metal chelating activity assessed as compound-Cu2+ complex formation at 7.5 uM by UV-Visible differential spectroscopic method. Put shortly:
(§4)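 Stock solutions: 1 mM ligand and 1 mM CuCl2 in methanol, N2-purged. Fixed ligand (5–15 μM) titrated with CuCl2 up to 3 equivalents, deoxygenated, scanned 200–600 nm at room temperature in a 10 mm quartz cuvette against methanol. Ligand-only and metal-only spectra subtracted to give differential spectra, followed at 460 and 374 nm.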

Series [9] can be described thus: Metal chelating activity assessed as compound-Cu2+ complex formation at 7.5 uM in presence of 0.5 to 2 equiv of Cu2+ by UV-Visible differential spectroscopic method. The procedure, abridged:
as §4

Series [10] is described as follows: Antioxidant activity assessed as inhibition of auto-oxidation of cumene initiated by AIMN in PhCl at 30 degC relative to ethyl ferulate. It counts as functional. The conditions noted are these: for inhibition: dose or concentration not given here. The procedure, abridged:
as §1

Series [11] in a line: Antioxidant activity assessed as inhibition of auto-oxidation of cumene initiated by AIMN in PhCl at 30 degC relative to caffeic acid. The format is functional. Put shortly:
as §1

The nature of series [12]: Pro-oxidant activity in water assessed as auto-oxidation initiated by Cu+/Cu2+ couple in presence of H2O2. It counts as toxicity. The conditions noted are these: buffer.
The target in series [13] is T3, Protein-glutamine gamma-glutamyltransferase (Homo sapiens, UniProt P21980).
T3 sequence (P21980 whole entry): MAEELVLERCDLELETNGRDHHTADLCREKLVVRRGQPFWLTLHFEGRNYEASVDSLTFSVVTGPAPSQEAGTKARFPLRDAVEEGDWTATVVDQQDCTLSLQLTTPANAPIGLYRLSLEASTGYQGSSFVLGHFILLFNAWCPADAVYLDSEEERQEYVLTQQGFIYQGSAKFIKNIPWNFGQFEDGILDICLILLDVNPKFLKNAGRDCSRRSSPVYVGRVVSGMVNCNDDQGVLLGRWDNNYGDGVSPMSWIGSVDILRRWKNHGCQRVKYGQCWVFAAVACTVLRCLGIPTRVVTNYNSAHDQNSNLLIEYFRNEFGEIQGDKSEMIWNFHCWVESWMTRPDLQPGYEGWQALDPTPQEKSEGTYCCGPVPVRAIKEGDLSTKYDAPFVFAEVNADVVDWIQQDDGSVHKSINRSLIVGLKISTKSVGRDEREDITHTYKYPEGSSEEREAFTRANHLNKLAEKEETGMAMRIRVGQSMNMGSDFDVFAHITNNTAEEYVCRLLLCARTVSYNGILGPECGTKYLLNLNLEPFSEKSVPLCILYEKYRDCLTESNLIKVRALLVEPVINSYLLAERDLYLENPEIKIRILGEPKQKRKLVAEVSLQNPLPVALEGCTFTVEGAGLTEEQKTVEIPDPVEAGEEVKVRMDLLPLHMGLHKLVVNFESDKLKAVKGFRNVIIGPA
In words: Inhibition recombinant human TG2 using N-CbzGlu(gamma-p-nitrophenylester)Gly as substrate after 10 mins.

In series [14] the test system is Cortical neurone. Description: Neuroprotective activity against glutamate-induced oxidative stress in Sprague-Dawley rat primary cortical neurons assessed as reduction in cell death at 12.5 to 50 uM after 24 hrs by MTT assay. It counts as functional, cell-based. The settings on record: prague-Dawley. The procedure, abridged:
(§5)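 Immature E17 primary cortical neurons plated at 10^6 cells/ml. At DIV1, rinsed and given increasing compound concentrations, with or without 5 mM glutamate added at the same time. Viability by MTT after 24 h, across three neuronal preparations. Two-way ANOVA with Bonferroni post hoc test.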
(Formazan colour is commonly taken as a measure of viable cells.)

For series [15], the system named is Cortical neurone. In words: Cytotoxicity against Sprague-Dawley rat primary cortical neurons assessed as reduction in cell viability up to 50 uM after 24 hrs by MTT assay. It counts as cell-based. Put shortly:
as §5

Series [16] in a line: Passive permeability of the compound at 100 uM after 6 hrs by PAMPA. (In general: PAMPA measures passive passage across an artificial lipid membrane.)
A short description of series [17]: Antioxidant activity in pH 7.4 phosphate buffer assessed as inhibition rate constant for auto-oxidation of THF initiated by AAPH at 30 degC.

Structures are written as SMILES. Activity calls are given as the source filed them. The rule behind the calls is not given here.

T2 sequence (P05067 whole entry): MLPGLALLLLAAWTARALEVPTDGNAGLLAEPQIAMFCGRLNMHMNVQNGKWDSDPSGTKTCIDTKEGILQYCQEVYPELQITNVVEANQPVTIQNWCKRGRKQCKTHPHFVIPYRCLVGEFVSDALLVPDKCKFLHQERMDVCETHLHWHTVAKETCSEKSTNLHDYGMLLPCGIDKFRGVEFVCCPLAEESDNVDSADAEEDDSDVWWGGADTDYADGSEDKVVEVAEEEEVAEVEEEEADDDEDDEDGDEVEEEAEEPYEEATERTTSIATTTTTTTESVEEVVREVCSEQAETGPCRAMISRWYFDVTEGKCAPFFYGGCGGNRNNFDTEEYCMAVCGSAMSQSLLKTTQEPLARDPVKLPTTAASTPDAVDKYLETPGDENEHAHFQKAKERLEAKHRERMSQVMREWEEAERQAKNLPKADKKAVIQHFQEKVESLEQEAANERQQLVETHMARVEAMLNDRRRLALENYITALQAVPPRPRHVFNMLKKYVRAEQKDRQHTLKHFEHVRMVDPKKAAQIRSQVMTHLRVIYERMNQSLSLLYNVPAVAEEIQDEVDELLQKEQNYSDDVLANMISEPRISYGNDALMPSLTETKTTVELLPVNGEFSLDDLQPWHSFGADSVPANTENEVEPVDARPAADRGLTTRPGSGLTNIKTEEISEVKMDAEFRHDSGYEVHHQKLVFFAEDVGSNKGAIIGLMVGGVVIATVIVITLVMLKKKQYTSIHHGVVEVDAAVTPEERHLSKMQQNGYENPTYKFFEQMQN
Luciferin 4-monooxygenase (Photinus pyralis), sequence (P08659 whole entry): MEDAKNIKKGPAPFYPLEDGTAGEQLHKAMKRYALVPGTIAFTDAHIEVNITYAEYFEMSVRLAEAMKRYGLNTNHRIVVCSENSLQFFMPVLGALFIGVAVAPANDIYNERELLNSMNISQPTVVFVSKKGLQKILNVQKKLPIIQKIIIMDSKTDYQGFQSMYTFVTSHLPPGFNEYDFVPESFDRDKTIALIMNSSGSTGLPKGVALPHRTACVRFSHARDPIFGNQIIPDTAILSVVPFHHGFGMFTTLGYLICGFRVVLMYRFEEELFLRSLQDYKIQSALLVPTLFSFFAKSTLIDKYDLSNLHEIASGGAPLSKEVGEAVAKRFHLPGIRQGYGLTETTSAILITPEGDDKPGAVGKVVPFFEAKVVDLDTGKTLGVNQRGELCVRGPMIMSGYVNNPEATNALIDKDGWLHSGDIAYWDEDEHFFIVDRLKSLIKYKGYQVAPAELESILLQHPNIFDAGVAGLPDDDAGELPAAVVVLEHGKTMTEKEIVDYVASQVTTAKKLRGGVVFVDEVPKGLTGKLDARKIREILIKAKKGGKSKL

In the case of `OCCc1ccc(O)c(O)c1`, the K in series [1] amounted to 8 ×10⁵ /M/s.
The inhibition is the percentage by which the read-out fell short of the control. Usually IC50 stands for the concentration that gives 50% inhibition. As a reminder, the Papp is the rate of passage across a membrane or cell layer, normalised by area and donor concentration. Read a low Papp as slow passage. As for `O=C(/C=C/c1ccc(O)c(O)c1)c1cccnc1`, the inhibition in [2] is 100%; in series [4], 91.5%; in series [6], 20 to 80%. Moreover, the values for the IC50 in [3], in series [5] and in series [13] were 24.4 µM, 9 µM and 1000 µM, respectively. Also, the inhibition result in series [7] was “inactive”. The outcome in series [8], in series [9] and in [14] was Active. Further, the K in series [1] was found to be 6.8 ×10⁵ /M/s; in series [17] it was 3.2 ×10⁵ /M/s. Further, the fold change (FC) in series [10] was 150; in series [11], greater than 2. Moreover, the Activity entry is “Not Active” in [12] and “Non-Toxic” in series [15]. The molecule further yielded a Papp at 6 h, 100 µM in series [16] of 5.5 ×10⁻⁶ cm/s.
With `O=C(/C=C/c1cccc(O)c1)c1cccnc1`, the results for the inhibition in series [2] and in [4] were 43.5% and 5.8%, respectively. Further, the K in series [1] stood at 1.5 ×10³ /M/s. In series [13], the concentration for half-maximal inhibition (IC50) turned out to be 266 µM. In addition, the Papp at 6 h, 100 µM in [16] was determined as 6.5 ×10⁻⁶ cm/s.
For `O=C(/C=C/c1ccc(O)cc1)c1cccnc1`, the figures for the inhibition in series [2] and in series [4] were 25.2% and 21.5%, respectively. The K in series [1] was 5.7 ×10³ /M/s. For the same molecule, in [13], the IC50 is greater than 2000 µM.
For `O=c1c(O)c(-c2ccc(O)c(O)c2)oc2cc(O)cc(O)c12`, the K in series [1] amounted to 5 ×10⁵ /M/s.
The molecule `COc1cc(/C=C/C(=O)O)ccc1O` [FERULATE] gave an IC50 in [5] greater than 100 µM.
As for `COc1cc(/C=C/C(=O)c2cccnc2)ccc1O`, the figures for the inhibition in series [2], in [4] and in series [10] were 37.2%, 17.5% and 54%, respectively. In addition, in series [1], the K came to 7.1 ×10³ /M/s. The IC50 in series [13] is 688 µM. Moreover, in [16], the apparent permeability coefficient (Papp) at 6 h, 100 µM came to 9.9 ×10⁻⁶ cm/s.
`CCOC(=O)/C=C/c1ccc(O)c(OC)c1` returned an inhibition in [2] of 21.4%. Moreover, the K in [1] is 4.6 ×10³ /M/s.
In [5], `C=CCSC(=O)/C=C/c1ccc(O)c(O)c1` gave an IC50 of 12.5 µM.
On the same count and under the same terms, the same measure for `O=C(O)/C=C/c1cccc(O)c1`: greater than 100 µM.
With `O=C(O)/C=C/c1ccc(O)c(O)c1`, the K in [1] is 2.9 ×10⁵ /M/s.
As to `CCOc1cc(/C=C/C(=O)c2cccnc2)ccc1O`, the inhibition in series [2] was determined as 39.5%; in [4], 18.8%; in [10] it was 33%. Further, the K in series [1] came out at 6.1 ×10³ /M/s. Also, in [13], the IC50 stood at 484 µM.
